Experimental data as given in ChEMBL document CHEMBL1125511, “Molecular determinants of the platelet aggregation inhibitory activity of carbamoylpiperidines” (J Med Chem, 1992).

Legend:
[1] = Partition coefficient (logP); assay type: physicochemical; conditions: octanol/water
Homo sapiens [2] = species: Homo sapiens; experiment: Concentration required to inhibit ADP-induced platelet aggregation by 50%
Homo sapiens [3] = species: Homo sapiens; experiment: Concentration inhibits collagen-induced platelet aggregation by 50%(Human blood); assay type: functional
Method in brief: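 Human platelets from citrated PRP washed in HEPES-buffered saline pH 7.4 (EGTA 5 mM, PGE1 1 μM), aequorin-loaded, resuspended with 1 mM MgCl2 and 1 mM CaCl2 at (3-4) × 10^5 platelets/μL. Fibrinogen 1.2 μg added, 37 °C, 1100 rpm stirring. Compound in 95% ethanol added 1 min before collagen (5 μg). Aggregation recorded 5 min. IC50 from linear regression of IC% on log concentration.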

Compound: CCN(CC)CC1CCCN(Cc2ccc(CN3CCCC(CN(CC)CC)C3)cc2)C1 (stereo unspecified)
- logP ([1]; read-out: logP): 4.8
- IC50 (Homo sapiens [2]; Homo sapiens): 1560 µM

Compound: CCCCN(C)C(=O)C1CCCN(Cc2ccc(CN3CCCC(C(=O)N(C)CCCC)C3)cc2)C1 (stereo unspecified)
- logP ([1]; read-out: logP): 4.52
- IC50 (Homo sapiens [2]; Homo sapiens): 22.1 µM

Compound: CCN(Cc1ccccc1)C(=O)C1CCCN(Cc2ccc(CN3CCCC(C(=O)N(CC)Cc4ccccc4)C3)cc2)C1 (stereo unspecified)
- logP ([1]; read-out: logP): 5.76
- IC50 (Homo sapiens [2]; Homo sapiens): 37.7 µM

Compound: Br.Br.CCCCCCCCCCNC(=O)C1CCCN(Cc2ccc(CN3CCCC(C(=O)NCCCCCCCCCC)C3)cc2)C1 (stereo unspecified)
- logP [1]: 10.202
- IC50 (Homo sapiens [2]; Homo sapiens): 862 µM

Compound: O=C(NCc1ccccc1)C1CCCN(Cc2ccc(CN3CCCC(C(=O)NCc4ccccc4)C3)cc2)C1 (stereo unspecified)
- logP ([1]; read-out: logP): 4.18
- IC50 (Homo sapiens [2]; Homo sapiens): 53.6 µM

Compound: CCCCN(CCCC)C(=O)C1CCCN(Cc2ccc(CN3CCCC(C(=O)N(CCCC)CCCC)C3)cc2)C1 (stereo unspecified)
- logP ([1]; read-out: logP): 7.63
- IC50 (Homo sapiens [2]; Homo sapiens): 58.7 µM

Compound: CCCN(Cc1ccccc1)C(=O)C1CCCN(Cc2ccc(CN3CCCC(C(=O)N(CCC)Cc4ccccc4)C3)cc2)C1 (stereo unspecified)
- logP ([1]; read-out: logP): 6.79
- IC50 (Homo sapiens [2]; Homo sapiens): 72.9 µM

Compound: CN(Cc1ccccc1)C(=O)C1CCCN(Cc2ccc(CN3CCCC(C(=O)N(C)Cc4ccccc4)C3)cc2)C1 (stereo unspecified)
- logP ([1]; read-out: logP): 4.72
- IC50 (Homo sapiens [2]; Homo sapiens): 27.3 µM

Compound: O=C(C1CCCN(Cc2ccc(CN3CCCC(C(=O)N(Cc4ccccc4)Cc4ccccc4)C3)cc2)C1)N(Cc1ccccc1)Cc1ccccc1 (stereo unspecified)
- logP ([1]; read-out: logP): 8.03

Compound: CCN(CC)C(=O)C1CCCN(Cc2ccc(CN3CCCC(C(=O)N(CC)CC)C3)cc2)C1 (single isomer, unassigned; (-))
- IC50 (Homo sapiens [3]): 199 µM
- IC50 (Homo sapiens [2]): 233 µM

Compound: CCN(CC)C(=O)C1CCCN(Cc2ccc(CN3CCCC(C(=O)N(CC)CC)C3)cc2)C1 (stereo in doubt; 3a)
- IC50 (Homo sapiens [3]): 20.2 µM
- logP ([1]; read-out: logP): 3.48
- IC50 (Homo sapiens [2]): 44.5 µM

Compound: CCN(CC)C(=O)C1CCCN(Cc2ccc(CN3CCCC(C(=O)N(CC)CC)C3)cc2)C1 (stereo in doubt; 3a-B (0))
- IC50 (Homo sapiens [3]): 65.7 µM
- IC50 (Homo sapiens [2]): 41.4 µM

Compound: CCN(CC)C(=O)C1CCCN(Cc2ccc(CN3CCCC(C(=O)N(CC)CC)C3)cc2)C1 (stereo in doubt; 3a-C (+))
- IC50 (Homo sapiens [3]): 10.7 µM
- IC50 (Homo sapiens [2]): 15.3 µM
